Screening results as filed in PubChem.
Shown are actives, neighbours in structure and some others; about 2.8% of the full set was active somewhere.
DENV2 CPE rescue = DENV2-induced cell death inhibition; AID 651640; actives 1.7% (n = 350,000); CPE inhibition, % at 9.99 µM; DENV2-infected cells, cytopathic effect rescue, plate reader; in the data active = CPE inhibition above about 20%, passing the limit was not always enough; inconclusive = no clear call, values can overlap the other calls; tested in BHK-21 cells;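 note: 0% = median of neutral control wells and 100% = median of positive control wells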
E-sel inducer = E-selectin induction on HUVECs; activation, % at 7.58 µM; HUVEC E-selectin immunofluorescence imaging; normalized: neutral wells 0, TNF-alpha wells 100; actives 0.37% (n = 260,000);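 active = mean E-selectin-positive cell signal at least 10% of the positive control, reached in at least 60% of replicates, without over 20% cell loss; inconclusive = no rule given, readout overlaps actives, possibly toxicity-flagged; inactive = the rest, including those meeting only one limit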
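Read-out basis: % PE-positive cells; Test system: HUVEC primary endothelial cells; Technique: immunofluorescence imaging; Dosing: single-point compound dose.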
SIRT5 inh = sirtuin-5 (human) deacylase inhibition; inhibition, % at 15 µM; Purified SirT5, succinyl-peptide AMC, trypsin-coupled fluorescence; actives 1.1% (n = 330,000); Q9NXA8; AID 652115; in the data active = inhibition above about 15%; inconclusive = no clear call, values can overlap the other calls
Target sequence (Q9NXA8 whole entry, looked up): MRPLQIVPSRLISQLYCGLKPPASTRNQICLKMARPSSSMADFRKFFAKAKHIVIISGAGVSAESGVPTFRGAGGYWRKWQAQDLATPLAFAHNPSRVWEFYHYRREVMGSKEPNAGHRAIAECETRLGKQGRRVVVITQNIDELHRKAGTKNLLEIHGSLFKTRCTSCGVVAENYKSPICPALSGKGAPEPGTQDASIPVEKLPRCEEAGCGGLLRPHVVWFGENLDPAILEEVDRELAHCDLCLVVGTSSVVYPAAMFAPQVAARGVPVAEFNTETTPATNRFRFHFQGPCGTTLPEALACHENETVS
* marks the source's active call; other numbers are inactive results; ? = inconclusive; · = not tested or not shown.

SMILES	DENV2 CPE rescue	E-sel inducer	SIRT5 inh
CN1CCN(S(=O)(=O)c2ccc(Cl)c(C(F)(F)F)c2)CC1	2.8	-0.1	0.8
O=C(Nc1ccccc1Cl)N1[C@H](CO)[C@@H]2c3ccccc3NC[C@@H]21	-3.5	-0.3	-1.2
C[C@H](CO)N1C[C@H](C)[C@H](CN(C)Cc2ccc3c(c2)OCO3)Oc2ccc(NS(=O)(=O)c3cccs3)cc2CC1=O	-4.2	-1.5	0.8
O=C(C[C@@H]1CC[C@H]2[C@@H](COC[C@H](O)CN2C(=O)c2ccc(F)cc2)O1)N1CCCCC1	-0.6	0.6	·
CO[C@@H]1CN(C)C(=O)c2ccc(NC(C)=O)cc2OC[C@@H](C)N(Cc2cccnc2)C[C@@H]1C	·	-0.2	·
O=C1Nc2ccccc2/C1=C/c1ccccc1Cl	-6.9	-0.1	-1.1
O=C(CC(c1ccco1)S(=O)(=O)c1ccccc1)c1ccccc1 (stereo not drawn)	1.3	0.1	20.3*
CC(C)NC(=O)N(C)C[C@H]1Oc2ccc(NC(=O)CCN3CCOCC3)cc2C(=O)N([C@@H](C)CO)C[C@H]1C	-2.9	46.3*	0.6
CCOC(=O)C1(C)CCN1C(=O)c1cccc(OC)c1 (stereo not drawn)	42.3*	0.0	·
O=C(C1CCOCC1)N1CC[C@@H]2[C@H](CO)Nc3ccc(-c4ccc(F)cc4)cc3[C@@H]21	-0.3	0.3	2.3
O=C(NCc1ccc(F)cc1)c1cc(C2CCCCN2C(=O)CCCc2ccccc2)on1 (stereo not drawn)	8.7	82.9*	·
Cc1noc(C)c1NC(=O)Nc1ccc2c(c1)C(=O)N([C@H](C)CO)C[C@@H](C)[C@H](CN(C)S(=O)(=O)c1cccs1)O2	11.2	-4.4	-2.5
COc1ccc(C(CNS(=O)(=O)c2ccc(NC(C)=O)c(OC)c2)N2CCCCC2)cc1 (stereo not drawn)	11.1	1.8	-0.1
CCn1c(C)cc(/C=C2/NC(=O)N(Cc3ccccc3F)C2=O)c1C	·	·	3.1
C[C@H]1CN([C@@H](C)CO)C(=O)Cc2cc(NS(=O)(=O)c3ccc(F)cc3)ccc2O[C@@H]1CN(C)S(=O)(=O)c1ccc(Cl)cc1	17.2	59.7*	·
CC(C)C#Cc1ccc2c(c1)O[C@H](CN(C)C(=O)c1ccccn1)[C@@H](C)CN([C@H](C)CO)S2(=O)=O	-4.9	0.0	2.1
CCCCN(CC)C(=O)Cn1ncc2c1-c1cc(C)ccc1OC2	1.6	-0.1	2.9
O=C(c1cccc(F)c1)N1CC[C@@H]2[C@H](CO)Nc3ccc(C#Cc4cccc(F)c4)cc3[C@@H]21	12.5	0.6	3.1
CSc1nc(N)nc2c1ncn2CC(=O)NCc1ccccc1	7.6	-0.7	-6.6
CCN(CC)CCOc1c(C)cccc1Cl	1.8	·	7.3
C[C@H](CO)N1C[C@H](C)[C@H](CN(C)Cc2ccc(-c3ccccc3)cc2)Oc2ccc(NS(C)(=O)=O)cc2CC1=O	12.1	0.1	2.2
COc1ccc(OCC(=O)Nc2ccc3c(c2)CCC3)cc1	?	·	-0.8
O=C(C[C@@H]1C[C@@H]2c3cc(NC(=O)Nc4ccc(C(F)(F)F)cc4)ccc3O[C@@H]2[C@H](CO)O1)NCCc1ccccc1	6.8	-0.1	0.4
O=C(Nc1ccc2c(c1)OCO2)c1cc(C2CCCCN2C(=O)OCCF)on1 (stereo not drawn)	20.3*	0.0	·
Cc1ccccc1NC(=S)NC1CCCC1	-0.4	·	-1.5
SMILES	DENV2 CPE rescue	E-sel inducer	SIRT5 inh
O=C(CSc1nc2ccsc2c(=O)n1CC1CCC(C(=O)O)CC1)c1ccc(Cl)cc1 (stereo not drawn)	2.1	·	16.1*
C[C@@H]1CN([C@H](C)CO)C(=O)c2cccc(NC(=O)Nc3ccccc3)c2O[C@H]1CN(C)Cc1ccc(C(=O)O)cc1	21.7*	0.3	-6.1
C/C=C/c1ccc2c(c1)O[C@@H](CN(C)Cc1ccccc1)[C@@H](C)CN([C@@H](C)CO)S2(=O)=O	-0.3	0.0	1.6
Cc1ccc(C(NC(=O)Nc2ccccn2)C(Cl)(Cl)Cl)cc1F (stereo not drawn)	-0.6	41.6*	-8.5
Cc1ccc(Nc2ccc(C(=O)O)cc2[N+](=O)[O-])cc1	7.1	·	4.2
Cc1ccc(N=N/C(=C\O)C(=O)c2ccc(Cl)cc2)cc1	1.7	7.7	21.7*
CN1[C@@H]2c3ccc(C4=CCCC4)c(=O)n3C[C@@H]2[C@@H](CO)[C@@H]1C(=O)NCc1ccccc1F	50.2*	0.5	0.4
CO[C@@H]1CN(C)C(=O)c2ccc(NC(=O)C3CCCCC3)cc2OC[C@@H](C)N(Cc2nccs2)C[C@H]1C	-1.1	0.0	2.6
C[C@@H]1CN([C@@H](C)CO)C(=O)c2cc(NC(=O)c3ccccc3)ccc2O[C@@H](C)CCCCO[C@H]1CN(C)Cc1ccccc1	-3.4	·	·
CN(C)C(=O)c1cccc(-c2ccc([C@@H]3[C@@H](CO)N4C(=O)CN(C(=O)C5CCCCC5)C[C@H]34)cc2)c1	39.3*	0.1	-4.0
Cc1ccc(NCc2n[nH]c(=S)n2-c2ccccc2)cc1	-3.3	30.3*	11.7
COc1ccc(NC(=O)N(C)C[C@@H]2OCCCC[C@@H](C)Oc3ccc(NC(=O)Nc4c(C)noc4C)cc3C(=O)N([C@@H](C)CO)C[C@H]2C)cc1	-6.8	-0.2	-2.0
COc1ccc(CN(CCC(c2ccccc2)C2CCOC(C)(C)C2)C(C)=O)cc1 (stereo not drawn)	102.1*	-1.3	0.1
CN1C(=O)c2cc(NC(=O)Nc3ccccc3F)ccc2OC[C@@H]2O[C@@H](CC(=O)NCCc3ccncc3)CC[C@H]21	·	0.1	·
COc1ccc(CN(C)C[C@@H]2Oc3ccc(NS(=O)(=O)c4cccs4)cc3C(=O)N([C@@H](C)CO)C[C@@H]2C)cc1	2.6	-12.4	-8.3
Nc1c(Cl)cc(C2=NCCn3nc4ccccc4c32)cc1Cl	21.5*	·	·
C[C@H](CO)N1C[C@H](C)[C@H](CN(C)C(=O)Nc2ccc3c(c2)OCO3)Oc2c(NS(=O)(=O)c3ccccc3)cccc2C1=O	-4.9	·	4.8
Cc1noc(C)c1S(=O)(=O)Nc1ccc2c(c1)C(=O)N([C@H](C)CO)C[C@@H](C)[C@H](CN(C)Cc1ccc(C(F)(F)F)cc1)OCCCC[C@@H](C)O2	-3.6	-0.3	23.6*
C[C@H]1CN([C@@H](C)CO)C(=O)c2cc(-c3ccccc3F)cnc2O[C@@H]1CN(C)C(=O)CN(C)C	5.2	-0.2	5.3
O=S(=O)(c1cccc(F)c1)N1CCN(Cc2cccc(OCCO)c2)CC1	5.8	·	·
COCC#Cc1cnc2c(c1)C(=O)N([C@@H](C)CO)C[C@H](C)[C@H](CN(C)C(C)=O)O2	?	-2.0	11.8
CO[C@H]1CN(C)C(=O)c2cc(NC(=O)c3ccccc3F)ccc2OC[C@H](C)NC[C@@H]1C	9.0	0.1	24.6*
CCCCC[C@H](C)N1C[C@@H](COCc2ccccc2)Oc2cc(N3CC[C@H](N(C)C)C3)ccc2S1(=O)=O	61.0*	0.2	-3.5
